Assay results published in ChEMBL document CHEMBL1154777 (J Med Chem, 2009).
Calls of active or inactive are those of the source. No cut-off for these calls is given here.

Assays:
[1] = target: T1, Mu-type opioid receptor (Homo sapiens, UniProt P35372); assay: Displacement of [3H]DAMGO from human mu opioid receptor expressed in CHO cells after 60 mins by liquid scintillation counting; format: cell-based
[2] = target: Delta-type opioid receptor (Homo sapiens, UniProt P41143); assay: Displacement of [3H]naltrindole from human delta opioid receptor expressed in CHO cells after 3 hrs by liquid scintillation counting; format: cell-based
In short: (§1)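 Membranes from CHO cells stably expressing one human opioid receptor, incubated at 25 °C in 50 mM Tris-HCl pH 7.5 with radioligand: [3H]DAMGO 0.25 nM (60 min), [3H]U69,593 1 nM (60 min), [3H]naltrindole 0.2 nM (3 h). […] Filtered on glass fibre (PEI-soaked for kappa), washed, scintillation counted; IC50 by log-probit fit, Ki via Cheng–Prusoff.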

[3] = target: T2, Kappa-type opioid receptor (Homo sapiens, UniProt P41145); assay: Displacement of [3H]U69593 from human kappa opioid receptor expressed in CHO cells after 60 mins by liquid scintillation counting; format: cell-based; in short: as §1
[4] = species: Homo sapiens; assay: Selectivity ratio of Ki for human delta opioid receptor to Ki for human kappa opioid receptor
[5] = target: T1, Mu-type opioid receptor; assay: Agonist activity at human mu opioid receptor expressed in CHO cells assessed as stimulation of [35S]GTPgammaS binding; format: functional, cell-based
[6] = target: T1, Mu-type opioid receptor; assay: Agonist activity at human mu opioid receptor expressed in CHO cells assessed as maximal stimulation of [35S]GTPgammaS binding relatiev to DAMGO; format: functional, cell-based
In short: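 12 concentrations of each compound incubated with CHO cells expressing the mu receptor; [35S]GTPγS binding stimulation measured, maximal stimulation taken as Emax.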

[7] = target: T1, Mu-type opioid receptor; assay: Antagonist activity at human mu opioid receptor expressed in CHO cells assessed as inhibition of DAMGO-stimulated [35S]GTPgammaS binding; format: functional, cell-based
[8] = target: T2, Kappa-type opioid receptor; assay: Agonist activity at human kappa opioid receptor expressed in CHO cells assessed as stimulation of [35S]GTPgammaS binding; format: functional, cell-based
In short: (§2)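 Agonist mode: 12 concentrations of each compound incubated with CHO cells expressing the receptor named in the line; agonist-stimulated [35S]GTPγS binding measured.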

[9] = target: T2, Kappa-type opioid receptor; assay: Agonist activity at human kappa opioid receptor expressed in CHO cells assessed as maximal stimulation of [35S]GTPgammaS binding relatiev to U50488; format: functional, cell-based; in short: as §2
[10] = target: T2, Kappa-type opioid receptor; assay: Antagonist activity at human kappa opioid receptor expressed in CHO cells assessed as inhibition of U50488-stimulated [35S]GTPgammaS binding; format: functional, cell-based
[11] = Chemical stability at pH 7.4 buffer assessed as hydrolysis half life; format: physicochemical
[12] = Chemical stability assessed as hydrolysis half life in presence of porcine liver esterase; format: ADME; settings: pig, isolated protein
[13] = target: T1, Mu-type opioid receptor; assay: Antagonist activity at human mu opioid receptor expressed in CHO cells assessed as inhibition of DAMGO-stimulated [35S]GTPgammaS binding at 10 uM; format: functional, cell-based

Chain of Delta-type opioid receptor (P41143 whole entry): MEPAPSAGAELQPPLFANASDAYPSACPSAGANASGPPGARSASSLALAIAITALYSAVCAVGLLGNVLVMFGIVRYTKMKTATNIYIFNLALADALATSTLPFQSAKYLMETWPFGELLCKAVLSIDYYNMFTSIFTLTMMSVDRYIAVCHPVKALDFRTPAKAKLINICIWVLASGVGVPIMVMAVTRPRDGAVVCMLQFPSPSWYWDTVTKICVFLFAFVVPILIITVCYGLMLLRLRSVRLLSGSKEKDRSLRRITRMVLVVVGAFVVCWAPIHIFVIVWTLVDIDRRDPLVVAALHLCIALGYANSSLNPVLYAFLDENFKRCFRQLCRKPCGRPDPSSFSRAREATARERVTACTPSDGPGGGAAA
T1 sequence (P35372 whole entry): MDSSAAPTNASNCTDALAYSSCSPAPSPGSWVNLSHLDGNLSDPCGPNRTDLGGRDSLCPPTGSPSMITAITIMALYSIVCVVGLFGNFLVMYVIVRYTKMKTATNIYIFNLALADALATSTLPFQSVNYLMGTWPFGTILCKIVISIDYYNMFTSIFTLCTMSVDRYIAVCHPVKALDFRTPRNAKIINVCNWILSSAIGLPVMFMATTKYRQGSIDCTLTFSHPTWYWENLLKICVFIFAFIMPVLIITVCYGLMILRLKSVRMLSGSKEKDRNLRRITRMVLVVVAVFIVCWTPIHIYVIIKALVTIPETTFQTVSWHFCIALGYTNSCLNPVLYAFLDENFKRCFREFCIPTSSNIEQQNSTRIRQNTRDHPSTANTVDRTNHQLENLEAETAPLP
T2 sequence (P41145 whole entry): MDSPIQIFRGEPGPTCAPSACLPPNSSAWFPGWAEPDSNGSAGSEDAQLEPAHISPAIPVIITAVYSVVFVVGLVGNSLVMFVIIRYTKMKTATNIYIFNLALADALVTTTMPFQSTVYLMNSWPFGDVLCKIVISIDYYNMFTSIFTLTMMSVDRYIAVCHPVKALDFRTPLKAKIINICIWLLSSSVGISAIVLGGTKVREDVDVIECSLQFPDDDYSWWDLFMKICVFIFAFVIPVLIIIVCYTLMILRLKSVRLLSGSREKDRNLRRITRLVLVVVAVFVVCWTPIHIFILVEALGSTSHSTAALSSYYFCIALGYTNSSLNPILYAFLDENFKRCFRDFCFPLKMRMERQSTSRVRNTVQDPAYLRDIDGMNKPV

| SMILES | Ki [1] [nM] | Ki [2] [nM] | Ki [3] [nM] | Ratio Ki [4] | EC50 [5] [nM] | Emax [6] [%] | Imax [7] | IC50 ([7]; read-out: IC50) [nM] | EC50 [8] [nM] | Emax [9] [%] | IC50 [10] | Imax [10] | t1/2 [11] [h] | t1/2 [12] [h] | IC50 ([7]; cho) | Imax [13] [%] |
| --- | --- | --- | --- | --- | --- | --- | --- | --- | --- | --- | --- | --- | --- | --- | --- | --- |
| C=CCN1CC[C@]23c4c5ccc(OC(=O)CCCCCCCCC(=O)Oc6ccc7c(c6)[C@@]68CCCC[C@H]6C(C7)N(CC6CCC6)CC8)c4O[C@H]2CCC[C@H]3[C@H]1C5 | 0.43 | 39 | 0.13 | 300 | 2 | 34 | 73% | 25 | 1.6 | 86 | Not Active | inactive |  |  |  |  |
| COC(=O)C(C)CCCCCCC(C)C(=O)Oc1ccc2c(c1)[C@@]13CCCC[C@H]1[C@@H](C2)N(CC1CCC1)CC3 (stereo partly drawn) | 1.7 | 42 | 0.94 | 45 |  |  |  |  |  |  |  |  |  |  |  |  |
| O=C(CCCCCCCCC(=O)Oc1ccc2c(c1)[C@@]13CCCC[C@H]1[C@@H](C2)N(CC1CCC1)CC3)Oc1ccc2c(c1)[C@@]13CCCC[C@H]1[C@@H](C2)N(CC1CCC1)CC3 |  |  |  | 90 |  |  | 44% |  |  | 65 | Not Active | inactive | 0.767 | 1.83 |  |  |
| O=C(O)CCCCCCCCC(=O)Oc1ccc2c(c1)[C@@]13CCCC[C@H]1[C@@H](C2)N(CC1CCC1)CC3 | 0.71 | 18 | 0.29 |  | 3 | 110 | inactive |  | 2.8 | 75 | Not Active | inactive |  |  | Not Active |  |
| CC(C)(CCCCCCC(C)(C)C(=O)Oc1ccc2c(c1)[C@@]13CCCC[C@H]1[C@@H](C2)N(CC1CCC1)CC3)C(=O)O | 47 | 390 | 18 | 22 |  |  |  |  |  |  |  |  |  |  |  |  |
| CC(C)(CCCCCCC(C)(C)C(=O)Oc1ccc2c(c1)[C@@]13CCCC[C@H]1[C@@H](C2)N(CC1CCC1)CC3)C(=O)OCc1ccccc1 | 8.6 | 210 | 4.7 | 45 |  |  |  |  |  |  |  |  |  |  |  |  |
| CC(CCCCCCC(C)C(=O)Oc1ccc2c(c1)[C@@]13CCCC[C@H]1[C@@H](C2)N(CC1CCC1)CC3)C(=O)O (stereo partly drawn) | 0.46 | 20 | 0.42 | 48 | 13 | 25 |  |  | 4.9 | 58 | Not Active | inactive |  |  | Not Active | 48 |
| CC(C)(CCCCCCC(C)(C)C(=O)Oc1ccc2c(c1)[C@@]13CCCC[C@H]1[C@@H](C2)N(CC1CCC1)CC3)C(=O)Oc1ccc2c(c1)[C@@]13CCCC[C@H]1[C@@H](C2)N(CC1CCC1)CC3 | 0.47 | 15 | 0.47 | 32 | 11 | 40 | 50% | 81 | 6.4 | 60 | Not Active | inactive | 1.68 | 1.67 |  |  |
| CC(CCCCC(C)C(=O)Oc1ccc2c(c1)[C@@]13CCCC[C@H]1[C@@H](C2)N(CC1CCC1)CC3)C(=O)Oc1ccc2c(c1)[C@@]13CCCC[C@H]1[C@@H](C2)N(CC1CCC1)CC3 (stereo partly drawn) | 2.9 | 50 | 2.2 | 23 |  |  |  |  |  |  |  |  | 3.68 | 1.9 |  |  |
| CC(CCCCCCC(C)C(=O)Oc1ccc2c(c1)[C@@]13CCCC[C@H]1[C@@H](C2)N(CC1CCC1)CC3)C(=O)Oc1ccc2c(c1)[C@@]13CCCC[C@H]1[C@@H](C2)N(CC1CCC1)CC3 (stereo partly drawn) | 0.95 | 37 | 0.62 | 60 | 7.1 | 26 | 50% | 140 | 7.3 | 54 | Not Active | inactive | 1.38 | 2.18 |  |  |
